Measurements as given in ChEMBL document CHEMBL3864185, “Identification of N-(2-Phenoxyethyl)imidazo[1,2-a]pyridine-3-carboxamides as New Antituberculosis Agents” (ACS Med Chem Lett, 2016).
Converted amounts (≈) assume the structure as drawn.

Columns and labels:
[1] = tested on: Mycobacterium tuberculosis; test: Antimycobacterial activity against isoniazid/rifampicin-resistant Mycobacterium tuberculosis isolate 11168 after 7 days by microplate alamar blue assay; assay type: functional; conditions: isolate 11168, 168 h
Outline: (§1)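 Microplate Alamar Blue Assay against clinical MDR M. tuberculosis isolates 11168 and 9160, both resistant to isoniazid and rifampicin. Read-out was fluorescence. MIC was the lowest concentration that reduced fluorescence by >90% versus the mean of replicate bacterium-only controls.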

[2] = tested on: Mycobacterium tuberculosis; test: Antimycobacterial activity against isoniazid/rifampicin-resistant Mycobacterium tuberculosis isolate 9160 after 7 days by microplate alamar blue assay; assay type: functional; conditions: isolate 9160, 168 h; outline: as §1

Structure (SMILES) | MIC [1] [µg/mL] | MIC [2] [µg/mL]
COc1cccc(OCCNC(=O)c2c(C)nc3ccc(C)cn23)c1 | 0.029 (≈ 0.0854 µM) | 0.035 (≈ 0.103 µM)
Cc1ccc2nc(C)c(C(=O)NCCOc3ccc(Br)cc3)n2c1 | 0.036 (≈ 0.0927 µM) | 0.051 (≈ 0.131 µM)
Cc1ccc2nc(C)c(C(=O)NCCOc3ccccc3C)n2c1 | 0.036 (≈ 0.111 µM) | 0.05 (≈ 0.155 µM)
Cc1cccc(OCCNC(=O)c2c(C)nc3ccc(C)cn23)c1 | 0.026 (≈ 0.0804 µM) | 0.033 (≈ 0.102 µM)
Cc1ccc2nc(C)c(C(=O)NCCOc3ccc(Cl)cc3)n2c1 | 0.025 (≈ 0.0727 µM) | 0.028 (≈ 0.0814 µM)
Cc1ccc2nc(C)c(C(=O)NCCOc3ccccc3)n2c1 | 0.03 (≈ 0.097 µM) | 0.047 (≈ 0.152 µM)
CO[C@H]1/C=C/O[C@@]2(C)Oc3c(C)c(O)c4c(O)c(c(/C=N/N5CCN(C)CC5)c(O)c4c3C2=O)NC(=O)/C(C)=C\C=C\[C@H](C)[C@H](O)[C@@H](C)[C@@H](O)[C@@H](C)[C@H](OC(C)=O)[C@@H]1C [RIFAMPIN] | 36.9 (≈ 44.8 µM) | 38.6 (≈ 47 µM)
COc1ccc(OCCNC(=O)c2c(C)nc3ccc(C)cn23)cc1 | 0.026 (≈ 0.0766 µM) | 0.034 (≈ 0.1 µM)
NNC(=O)c1ccncc1 [ISONIAZID] | > 40 | > 40
